Source: ChEMBL document CHEMBL3352189 (J Med Chem, 2014)
Activity calls are given as the source filed them. The calls are words filed in the database; no cut-off is given here.

Columns and labels:
[1] = tested on: Venezuelan equine encephalitis virus; test: Antiviral activity against Venezuelan equine encephalitis virus TC83 infected in Vero 76 cells assessed as reduction in virus-induced cytopathic effect after 2 days by Celltiter-Glo reagent based assay; assay type: functional, organism-based; settings: TC83, Vero 76, 48 h
[2] = Cytotoxicity against african green monkey Vero 76 cells after 3 days by Celltiter-Glo reagent based assay; assay type: cell-based; settings: chlorocebus sabaeus, vero 76, 72 h
Method in brief: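 Vero 76 cells were seeded overnight at 12 000/well and given an 8-point 2-fold compound series (20 mM DMSO stock) in EMEM/10% FBS with no virus. Viability was read by CellTiter-Glo after 3 days relative to untreated cells. Run in duplicate; CC50 from a four-parameter logistic or sigmoidal fit.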

[3] = Selectivity index, ratio of CC50 for african green monkey Vero 76 cells to EC50 for Venezuelan equine encephalitis virus TC83; assay type: toxicity, cell-based; settings: read-out: Ratio CC50/EC50
[4] = Aqueous solubility in PBS buffer; assay type: physicochemical
Method in brief: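 Solubility measured in 1× PBS at pH 7.4.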

[5] = tested on: Venezuelan equine encephalitis virus; test: Antiviral activity against Venezuelan equine encephalitis virus TC83 infected in Vero 76 cells assessed as reduction in viral titer at 1 uM by crystal violet staining based microplaque assay relative to untreated control; assay type: functional
[6] = tested on: Venezuelan equine encephalitis virus; test: Antiviral activity against Venezuelan equine encephalitis virus TrD infected in Vero 76 cells assessed as reduction in virus-induced cytopathic effect after 2 days by Celltiter-Glo reagent based assay; assay type: functional, organism-based; settings: Vero 76, 48 h
[7] = tested on: Venezuelan equine encephalitis virus; test: Antiviral activity against Venezuelan equine encephalitis virus V3526 infected in Vero 76 cells assessed as reduction in virus-induced cytopathic effect after 2 days by Celltiter-Glo reagent based assay; assay type: functional, organism-based; settings: V3526, Vero 76, 48 h
[8] = tested on: Venezuelan equine encephalitis virus; test: Antiviral activity against Venezuelan equine encephalitis virus TrD infected in Vero 76 cells assessed as reduction in viral titer at 5 uM by crystal violet staining based microplaque assay relative to untreated control; assay type: functional, organism-based

CN(C)c1cccc(-n2c(CN3CCNCC3)nc3ccc([N+](=O)[O-])cc3c2=O)c1
EC50 [1]: > 25 µM | CC50 [2]: > 50 µM

CCN1CCN(Cc2nc3ccc(C(=O)O)cc3c(=O)n2-c2ccccc2)CC1
EC50 [1]: > 25 µM | CC50 [2]: > 50 µM

CCN1CCN(c2nc3ccc([N+](=O)[O-])cc3c(=O)n2-c2ccccc2)CC1
EC50 [1]: > 25 µM | CC50 [2]: > 50 µM

CCN1CCN(C)C/C1=N\c1ccc([N+](=O)[O-])cc1C(=O)Nc1ccccc1
EC50 [1]: 0.05 µM | CC50 [2]: > 50 µM | selectivity ratio [3]: > 1000

O=c1c2cc([N+](=O)[O-])ccc2nc(CN2CCNCC2)n1-c1ccccc1F
EC50 [1]: 0.2 µM | CC50 [2]: > 50 µM | selectivity ratio [3]: > 250

CCN1CCN(Cc2nc3ccccc3c(=O)n2-c2ccccc2F)CC1
EC50 [1]: > 25 µM | CC50 [2]: > 50 µM

CCN1CCN(Cc2nc3ccc(C#N)cc3c(=O)n2-c2ccccc2)CC1
EC50 [1]: 1.1 µM | CC50 [2]: > 50 µM | selectivity ratio [3]: > 45.5

CCN1CCN(Cc2nc3ccc([N+](=O)[O-])cc3c(=O)n2-c2ccccc2F)CC1
EC50 [1]: 0.8 µM | CC50 [2]: > 50 µM | solubility [4]: > 122 µg/mL | fold change (FC) [5]: 3 | EC50 [6]: 0.6 µM | EC50 [7]: 0.3 µM | inhibition [8]: Active

O=c1c2cc([N+](=O)[O-])ccc2nc(CN2CCN(c3ccccc3)CC2)n1-c1ccccc1F
EC50 [1]: > 25 µM | CC50 [2]: > 50 µM

CN1CCN(C)/C(=N/c2cc(F)c(C#N)cc2C(=O)Nc2ccccc2)C1
EC50 [1]: 0.4 µM | CC50 [2]: > 50 µM | selectivity ratio [3]: > 125

COc1ccccc1-n1c(CN2CCNCC2)nc2ccc([N+](=O)[O-])cc2c1=O
EC50 [1]: > 25 µM | CC50 [2]: > 50 µM

CCN1CCN(Cc2nc3ccc(C(=O)N(C)C)cc3c(=O)n2-c2ccccc2)CC1
EC50 [1]: > 25 µM | CC50 [2]: > 50 µM

CN1CCN(C)/C(=N/c2cc(Cl)c(C#N)cc2C(=O)Nc2ccccc2)C1
EC50 [1]: 0.1 µM | CC50 [2]: > 50 µM | selectivity ratio [3]: > 500

CN1CCN(C)/C(=N/c2ccc(C#N)cc2C(=O)Nc2cccc(F)c2)C1
EC50 [1]: 0.8 µM | CC50 [2]: > 50 µM | selectivity ratio [3]: > 62.5

CCN1CCN(Cc2nc3ccc([N+](=O)[O-])cc3c(=O)n2C)CC1
EC50 [1]: > 25 µM | CC50 [2]: > 50 µM

CN1CCN(C)/C(=N/c2ccc([N+](=O)[O-])cc2C(=O)Nc2cccc(F)c2)C1
EC50 [1]: 0.1 µM | CC50 [2]: > 50 µM | selectivity ratio [3]: > 500

CCN1CCN(Cc2nc3ccc(-c4cccnc4)cc3c(=O)n2-c2ccccc2)CC1
EC50 [1]: > 25 µM | CC50 [2]: > 50 µM

O=c1c2cc([N+](=O)[O-])ccc2nc(CN2CCOCC2)n1-c1ccccc1F
EC50 [1]: 8.7 µM | CC50 [2]: > 50 µM | selectivity ratio [3]: > 5.7

CN1CCN(C)/C(=N/c2ccc([N+](=O)[O-])cc2C(=O)Nc2ccccc2F)C1
EC50 [1]: 0.2 µM | CC50 [2]: > 50 µM | selectivity ratio [3]: > 250

CCN1CCN(Cc2nc3ccc(S(=O)(=O)O)cc3c(=O)n2-c2ccccc2)CC1
EC50 [1]: > 25 µM | CC50 [2]: > 50 µM

CN1CCN(C)/C(=N/c2ccc([N+](=O)[O-])cc2C(=O)NCc2ccccc2)C1
EC50 [1]: 3.7 µM | CC50 [2]: > 50 µM | selectivity ratio [3]: > 13.5

CN(C)c1ccc(-n2c(CN3CCNCC3)nc3ccc([N+](=O)[O-])cc3c2=O)cc1
EC50 [1]: > 25 µM | CC50 [2]: > 50 µM

CN1CCN(Cc2nc3ccc([N+](=O)[O-])cc3c(=O)n2-c2ccccc2F)CC1
EC50 [1]: 0.8 µM | CC50 [2]: > 50 µM | selectivity ratio [3]: > 62.5

CCN1CCN(Cc2nc3ccc(C(N)=O)cc3c(=O)n2-c2ccccc2)CC1
EC50 [1]: > 25 µM | CC50 [2]: > 50 µM

CN1CCN(C)/C(=N/c2ccccc2C(=O)Nc2ccccc2)C1
EC50 [1]: > 25 µM | CC50 [2]: > 50 µM

CN1CCN(C)/C(=N/c2ccc(C#N)cc2C(=O)Nc2ccccc2F)C1
EC50 [1]: 3.7 µM | CC50 [2]: > 50 µM | selectivity ratio [3]: > 13.5

O=c1c2cc([N+](=O)[O-])ccc2nc(CN2CCNCC2)n1-c1ccccc1
EC50 [1]: 0.2 µM | CC50 [2]: > 50 µM | selectivity ratio [3]: > 250

CN1CCN(C)/C(=N/c2ccc(C(F)(F)F)cc2C(=O)Nc2ccccc2)C1
EC50 [1]: 22.3 µM | CC50 [2]: > 50 µM | selectivity ratio [3]: > 2.2

CCN1CCN(Cc2nc3ccc(C(F)(F)F)cc3c(=O)n2-c2ccccc2F)CC1
EC50 [1]: > 25 µM | CC50 [2]: > 50 µM

CN1CCN(C)/C(=N/c2cc(F)c(F)cc2C(=O)Nc2ccccc2)C1
EC50 [1]: 4.4 µM | CC50 [2]: > 50 µM | selectivity ratio [3]: > 11.4

CCN1CCN(Cc2nc3ccc(I)cc3c(=O)n2-c2ccccc2)CC1
EC50 [1]: 17.1 µM | CC50 [2]: > 50 µM | selectivity ratio [3]: > 2.9

CCN1CCN(Cc2nc3ccc([N+](=O)[O-])cc3c(=O)n2C(C)C)CC1
EC50 [1]: > 25 µM | CC50 [2]: > 50 µM

O=c1c2cc([N+](=O)[O-])ccc2nc(CN2CCNCC2)n1-c1ccsc1
EC50 [1]: 1.4 µM | CC50 [2]: > 50 µM | selectivity ratio [3]: > 35.7

COc1ccccc1NC(=O)c1cc([N+](=O)[O-])ccc1/N=C1\CN(C)CCN1C
EC50 [1]: 33.7 µM | CC50 [2]: > 50 µM | selectivity ratio [3]: > 1.5

CCN1CCN(Cc2nc3ccc([N+](=O)[O-])cc3c(=O)n2-c2cccc(F)c2)CC1
EC50 [1]: 0.4 µM | CC50 [2]: > 50 µM | selectivity ratio [3]: > 125

CN1CCN(C)/C(=N/c2ccc([N+](=O)[O-])cc2C(=O)Nc2ccsc2)C1
EC50 [1]: 0.5 µM | CC50 [2]: > 50 µM | selectivity ratio [3]: 100

O=c1c2cc([N+](=O)[O-])ccc2nc(CN2CCCNCC2)n1-c1ccccc1
EC50 [1]: 0.9 µM | CC50 [2]: > 50 µM | selectivity ratio [3]: > 55.6

CCN1CCN(Cc2nc3ccc(-c4ccccn4)cc3c(=O)n2-c2ccccc2)CC1
EC50 [1]: > 25 µM | CC50 [2]: > 50 µM

CNCCCN(C)Cc1nc2ccc([N+](=O)[O-])cc2c(=O)n1-c1ccccc1
EC50 [1]: 0.6 µM | CC50 [2]: > 50 µM | selectivity ratio [3]: > 83.3

COC(=O)c1ccc(/N=C2\CN(C)CCN2C)c(C(=O)Nc2ccccc2)c1
EC50 [1]: 2 µM | CC50 [2]: > 50 µM | selectivity ratio [3]: > 25

O=C1CN(Cc2nc3ccc([N+](=O)[O-])cc3c(=O)n2-c2ccccc2F)CCN1
EC50 [1]: > 25 µM | CC50 [2]: > 50 µM

COc1cccc(NC(=O)c2cc([N+](=O)[O-])ccc2/N=C2\CN(C)CCN2C)c1
EC50 [1]: 8.1 µM | CC50 [2]: > 50 µM | selectivity ratio [3]: > 6.2

CCN1CCN(Cc2nc3ccc(-c4nnn[nH]4)cc3c(=O)n2-c2ccccc2)CC1
EC50 [1]: > 25 µM | CC50 [2]: > 50 µM

CN1CCN(C)/C(=N/c2cc([N+](=O)[O-])ccc2C(=O)Nc2ccccc2)C1
EC50 [1]: 8.4 µM | CC50 [2]: > 50 µM | selectivity ratio [3]: > 6

CN1CCN(C)/C(=N/c2ccc(F)cc2C(=O)Nc2ccccc2)C1
EC50 [1]: 6.4 µM | CC50 [2]: > 50 µM | selectivity ratio [3]: > 7.8

CC(C)N1CCN(Cc2nc3ccc([N+](=O)[O-])cc3c(=O)n2-c2ccccc2F)CC1
EC50 [1]: 4.4 µM | CC50 [2]: > 50 µM | selectivity ratio [3]: > 11.4

O=c1c2cc([N+](=O)[O-])ccc2nc(C2CCNCC2)n1-c1ccccc1
EC50 [1]: 3.6 µM | CC50 [2]: > 50 µM | selectivity ratio [3]: > 13.9

CCN1CCN(Cc2nc3ccc([N+](=O)[O-])cc3c(=O)n2-c2ccc(F)cc2)CC1
EC50 [1]: 0.8 µM | CC50 [2]: > 50 µM | selectivity ratio [3]: > 62.5

CN1CCN(C)/C(=N/c2ccc([N+](=O)[O-])cc2C(=O)Nc2ccc(F)cc2)C1
EC50 [1]: 0.09 µM | CC50 [2]: > 50 µM | selectivity ratio [3]: > 556

CN1CCN(C)/C(=N/c2ccc(C#N)cc2C(=O)Nc2ccccc2)C1
EC50 [1]: 0.4 µM | CC50 [2]: > 50 µM | selectivity ratio [3]: > 125

CCN1CCN(Cc2nc3ccc([N+](=O)[O-])cc3c(=O)[nH]2)CC1
EC50 [1]: > 25 µM | CC50 [2]: > 50 µM

CCN1CCN(Cc2nc3ccc([N+](=O)[O-])cc3c(=O)n2-c2ccccc2)CC1
EC50 [1]: 0.3 µM | CC50 [2]: > 50 µM | selectivity ratio [3]: > 167

COc1ccc(-n2c(CN3CCNCC3)nc3ccc([N+](=O)[O-])cc3c2=O)cc1
EC50 [1]: 0.2 µM | CC50 [2]: > 50 µM | selectivity ratio [3]: > 250

O=c1c2cc([N+](=O)[O-])ccc2nc(CN2CCCNC2)n1-c1ccccc1
EC50 [1]: 1.1 µM | CC50 [2]: > 50 µM | selectivity ratio [3]: > 45.5

CCN1CCN(Cc2nc3ccc([N+](=O)[O-])cc3c(=O)n2Cc2ccccc2)CC1
EC50 [1]: > 25 µM | CC50 [2]: > 50 µM

CN1CCN(C)/C(=N/c2cc(F)ccc2C(=O)Nc2ccccc2)C1
EC50 [1]: > 25 µM | CC50 [2]: > 50 µM

CC(C)NC(=O)c1cc([N+](=O)[O-])ccc1/N=C1\CN(C)CCN1C
EC50 [1]: > 25 µM | CC50 [2]: > 50 µM

COc1cccc(-n2c(CN3CCNCC3)nc3ccc([N+](=O)[O-])cc3c2=O)c1
EC50 [1]: 5.1 µM | CC50 [2]: > 50 µM | selectivity ratio [3]: > 9.8

O=c1c2cc([N+](=O)[O-])ccc2nc(CN2CCCCC2)n1-c1ccccc1F
EC50 [1]: 4.7 µM | CC50 [2]: > 50 µM | selectivity ratio [3]: > 10.6
